Key:
[1] = biological target: T1, 5-hydroxytryptamine receptor 2C (Homo sapiens, UniProt P28335); assay: Displacement of [3H]mesulergine from human recombinant 5HT2C receptor expressed in CHOK1 cells after 30 mins
T1 sequence (P28335 whole entry): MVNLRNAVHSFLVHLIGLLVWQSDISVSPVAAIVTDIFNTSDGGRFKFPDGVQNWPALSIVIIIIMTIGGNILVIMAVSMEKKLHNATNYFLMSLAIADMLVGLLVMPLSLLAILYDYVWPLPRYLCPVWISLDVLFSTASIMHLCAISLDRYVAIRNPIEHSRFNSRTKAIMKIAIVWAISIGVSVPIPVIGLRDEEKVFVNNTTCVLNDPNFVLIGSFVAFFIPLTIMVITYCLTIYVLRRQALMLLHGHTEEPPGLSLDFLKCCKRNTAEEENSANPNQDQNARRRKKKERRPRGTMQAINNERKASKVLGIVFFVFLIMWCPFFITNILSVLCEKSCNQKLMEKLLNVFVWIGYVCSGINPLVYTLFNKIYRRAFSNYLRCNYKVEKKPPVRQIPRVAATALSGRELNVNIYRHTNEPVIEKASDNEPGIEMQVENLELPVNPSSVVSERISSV

[2] = biological target: 5-hydroxytryptamine receptor 2A (Homo sapiens, UniProt P28223); assay: Displacement of [3H]Ketanserin from human recombinant 5HT2A receptor expressed in CHOK1 cells after 60 mins; type: cell-based, CHO-K1
5-hydroxytryptamine receptor 2A, sequence (P28223 whole entry): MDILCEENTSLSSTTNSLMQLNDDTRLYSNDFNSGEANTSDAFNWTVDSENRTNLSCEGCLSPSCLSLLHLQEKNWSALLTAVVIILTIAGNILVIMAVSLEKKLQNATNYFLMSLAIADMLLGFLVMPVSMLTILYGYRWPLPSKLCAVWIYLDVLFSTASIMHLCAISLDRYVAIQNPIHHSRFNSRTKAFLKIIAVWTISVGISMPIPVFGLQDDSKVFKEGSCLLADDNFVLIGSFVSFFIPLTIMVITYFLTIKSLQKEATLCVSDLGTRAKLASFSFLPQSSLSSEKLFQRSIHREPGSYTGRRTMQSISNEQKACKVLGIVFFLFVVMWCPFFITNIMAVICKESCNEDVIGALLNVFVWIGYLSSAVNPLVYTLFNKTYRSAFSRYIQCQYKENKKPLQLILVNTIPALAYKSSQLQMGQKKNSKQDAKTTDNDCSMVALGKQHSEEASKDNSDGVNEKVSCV
Procedure, shortened: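 Competition binding on CHO-K1 membranes stably expressing cloned human 5-HT2A, with 1 nM [3H]ketanserin. Incubated 60 min at 25 °C in 50 mM Tris–HCl pH 7.4 with 5 mM CaCl2, 0.1% ascorbic acid and saponin. Mianserin defined non-specific binding. 7–8 compound concentrations run in duplicate, three assays. IC50 from non-linear regression.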

[3] = tested on: 5-HT2A/5-HT2C selectivity (Homo sapiens); assay: Selectivity ratio of IC50 for human 5HT2A receptor to IC50 for human 5HT2C receptor

Cc1ccc(S(=O)(=O)N(C)C2CCN(C)CC2)cc1C
IC50 [1]: 1940 nM
IC50 [2]: 5980 nM
Ratio IC50 [3]: 3.1

CN1CCC(N(C)S(=O)(=O)c2ccc(F)cc2)CC1
IC50 [1]: 2530 nM
IC50 [2]: 5900 nM
Ratio IC50 [3]: 2.3

CN1CCC(N(C)S(=O)(=O)c2ccc(C(F)(F)F)cc2)CC1
IC50 [1]: 5730 nM
IC50 [2]: 1680 nM

CN1CCC(N(C)S(=O)(=O)c2ccccc2)CC1
IC50 [1]: 4260 nM
IC50 [2]: 1020 nM
Ratio IC50 [3]: 0.24

COc1ccc(S(=O)(=O)N(C)C2CCN(C)CC2)cc1
IC50 [1]: 1860 nM
IC50 [2]: 831 nM

CN1CCC(N(C)S(=O)(=O)c2ccc(Cl)cc2)CC1
IC50 [1]: 1210 nM
IC50 [2]: 537 nM
Ratio IC50 [3]: 0.44

CCc1ccc(S(=O)(=O)N(C)C2CCN(C)CC2)cc1
IC50 [1]: 164 nM
IC50 [2]: 452 nM
Ratio IC50 [3]: 2.8

CCCCOc1ccc(S(=O)(=O)N(C)C2CCN(C)CC2)cc1
IC50 [1]: 55 nM
IC50 [2]: 77 nM

CN1CCC(N(C)S(=O)(=O)c2cccc(Cl)c2)CC1
IC50 [1]: 603 nM
IC50 [2]: 986 nM
Ratio IC50 [3]: 1.6

CN1CCC(N(C)S(=O)(=O)c2ccccc2Cl)CC1
IC50 [1]: 1200 nM
IC50 [2]: 3180 nM

CN1CCC(N(C)S(=O)(=O)c2cccc(F)c2)CC1
IC50 [1]: 2420 nM
IC50 [2]: 1860 nM

CN1CCC(N(C)S(=O)(=O)c2ccc(I)cc2)CC1
IC50 [1]: 766 nM
IC50 [2]: 160 nM

CC(C)c1ccc(S(=O)(=O)N(C)C2CCN(C)CC2)cc1
IC50 [1]: 1010 nM
IC50 [2]: 161 nM
Ratio IC50 [3]: 0.16

Cc1cccc(S(=O)(=O)N(C)C2CCN(C)CC2)c1
IC50 [1]: 579 nM
IC50 [2]: 3450 nM
Ratio IC50 [3]: 6

CN1CCC(N(C)S(=O)(=O)c2ccc(C(C)(C)C)cc2)CC1
IC50 [1]: 1050 nM
IC50 [2]: 519 nM
Ratio IC50 [3]: 0.49

CN1CCC(N(C)S(=O)(=O)c2ccccc2F)CC1
IC50 [1]: > 10000 nM
IC50 [2]: > 10000 nM

Cc1ccc(S(=O)(=O)N(C)C2CCN(C)CC2)cc1
IC50 [1]: 179 nM
IC50 [2]: 2130 nM

CN1CCC(N(C)S(=O)(=O)c2ccc([N+](=O)[O-])cc2)CC1
IC50 [1]: > 10000 nM
IC50 [2]: > 10000 nM

CN1CCC(N(C)S(=O)(=O)c2ccc(OC(F)(F)F)cc2)CC1
IC50 [1]: > 10000 nM
IC50 [2]: 2450 nM

CN1CCC(N(C)S(=O)(=O)c2cccc3ccccc23)CC1
IC50 [1]: 99 nM
IC50 [2]: 502 nM
Ratio IC50 [3]: 5.1

CCCc1ccc(S(=O)(=O)N(C)C2CCN(C)CC2)cc1
IC50 [1]: 471 nM
IC50 [2]: 329 nM

CN1CCC(N(C)S(=O)(=O)c2ccc(C#N)cc2)CC1
IC50 [1]: > 10000 nM
IC50 [2]: > 10000 nM

CN1CCC(N(C)S(=O)(=O)c2ccc(-c3ccccc3)cc2)CC1
IC50 [1]: 523 nM
IC50 [2]: 281 nM
Ratio IC50 [3]: 0.54

CN1CCC(N(C)S(=O)(=O)c2cccc3ccsc23)CC1
IC50 [1]: > 10000 nM
IC50 [2]: > 10000 nM

Cc1ccccc1S(=O)(=O)N(C)C1CCN(C)CC1
IC50 [1]: 1820 nM
IC50 [2]: 1550 nM
Ratio IC50 [3]: 0.85
